# Test results published in ChEMBL document CHEMBL1142696, “Design and synthesis of melanocortin peptides with candidacidal and anti-TNF-alpha properties” (2005).
# Non-standard residues stand in square brackets, D forms with d. Residues, ends and D or L forms follow the SMILES beside them. d2Nal = N[C@H](Cc1ccc2ccccc2c1)C(=O)O
# How the values were obtained:
# Candida albicans = experiment: Inhibition of Candida albicans colony forming units (CFU) at 1e-4 M compound; type: functional
# Procedure, shortened: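 Six C. albicans isolates (five clinical, ATCC 24433), grown 48 h at 32 °C in Sabouraud-dextrose broth, washed and held in distilled water. 1 × 10^6 cells exposed to peptide at 10^-4 M final, 2 h at 37 °C; water controls. Diluted, plated on blood agar for 48 h at 37 °C, colonies counted manually. Kill = 100 − (test CFU/control CFU × 100). Triplicates, two independent experiments.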
# PBMC = experiment: Inhibition of tumor necrosis factor alpha release by endotoxin stimulated human peripheral blood mononuclear cells at 1e-4 M; type: functional
# Procedure, shortened: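 Human PBMC from five normal donors, isolated by Ficoll-Hypaque density centrifugation, washed in PBS and kept in RPMI 1640 with HEPES, glutamine, 10% FCS and penicillin/streptomycin. Cells at 2.5 × 10^5 per well were held 24 h at 37 °C, 5% CO2 with E. coli 055:B5 endotoxin 1 ng/mL plus peptide 10^-4 M. Supernatant TNF-α measured by immunoassay; % inhibition versus saline control, mean ± SD.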
SMILES,Inhibition (Candida albicans),Inhibition (PBMC)
CC(C)[C@H](NC(=O)[C@@H]1CCCN1C(=O)[C@H](CCCCN)NC(=O)CNC(=O)[C@H](Cc1c[nH]c2ccccc12)NC(=O)[C@H](CCCN=C(N)N)NC(=O)[C@@H](Cc1ccc2ccccc2c1)NC(=O)[C@@H](N)Cc1c[nH]cn1)C(N)=O (H-H[d2Nal]RWGKPV-NH2),95.3%,41.8%
CC(C)[C@H](NC(=O)[C@H](Cc1ccccc1)NC(=O)[C@H](CCCCN)NC(=O)CNC(=O)[C@H](Cc1c[nH]c2ccccc12)NC(=O)[C@H](CCCN=C(N)N)NC(=O)[C@H](N)Cc1ccc2ccccc2c1)C(N)=O,51.4%,<10%
CC(C)[C@H](NC(=O)[C@H](Cc1ccccc1)NC(=O)[C@H](CCCCN)NC(=O)CNC(=O)[C@H](Cc1c[nH]c2ccccc12)NC(=O)[C@H](CCCNC(=N)N)NC(=O)[C@H](Cc1ccccc1)NC(=O)[C@@H](N)Cc1cnc[nH]1)C(N)=O (H-HFRWGKFV-NH2),90.8%,<10%
CC(C)[C@H](NC(=O)[C@H](Cc1ccccc1)NC(=O)[C@H](CCCCN)NC(=O)CNC(=O)[C@H](Cc1c[nH]c2ccccc12)NC(=O)[C@@H](N)CCCN=C(N)N)C(N)=O (H-RWGKFV-NH2),19.3%,<10%
CC(C)[C@H](NC(=O)[C@H](Cc1ccccc1)NC(=O)[C@H](CCCCN)NC(=O)CNC(=O)[C@H](Cc1c[nH]c2ccccc12)NC(=O)[C@H](C)NC(=O)[C@@H](Cc1ccc2ccccc2c1)NC(=O)[C@@H](N)Cc1c[nH]cn1)C(N)=O,95.7%,23%
CC(C)[C@H](NC(=O)[C@H](Cc1ccccc1)NC(=O)[C@H](CCCCN)NC(=O)CNC(=O)[C@H](C)NC(=O)[C@H](CCCN=C(N)N)NC(=O)[C@@H](Cc1ccc2ccccc2c1)NC(=O)[C@@H](N)Cc1c[nH]cn1)C(N)=O,24.9%,18.1%
CC(C)[C@H](NC(=O)[C@H](Cc1ccccc1)NC(=O)[C@H](CCCCN)NC(=O)CNC(=O)[C@@H](N)Cc1c[nH]c2ccccc12)C(N)=O (H-WGKFV-NH2),5.7%,<10%
CC(C)[C@H](NC(=O)[C@H](Cc1ccccc1)NC(=O)[C@@H](N)CCCCN)C(N)=O (H-Lys-Phe-Val-NH2),2.7%,<10%
CC(C)[C@H](NC(=O)[C@H](Cc1ccccc1)NC(=O)[C@H](CCCCN)NC(=O)CNC(=O)[C@H](Cc1c[nH]c2ccccc12)NC(=O)[C@H](CCCN=C(N)N)NC(=O)[C@@H](Cc1ccc2ccccc2c1)NC(=O)[C@@H](N)Cc1c[nH]cn1)C(N)=O (H-H[d2Nal]RWGKFV-NH2),99.8%,18.7%
NC(=O)[C@H](Cc1c[nH]c2ccccc12)NC(=O)[C@H](CCCN=C(N)N)NC(=O)[C@@H](Cc1ccc2ccccc2c1)NC(=O)[C@@H](N)Cc1c[nH]cn1,43%,13.9%
CC(C)[C@H](NC(=O)[C@H](Cc1ccccc1)NC(=O)[C@H](CCCCN)NC(=O)CNC(=O)[C@H](Cc1c[nH]c2ccccc12)NC(=O)[C@H](CCCN=C(N)N)NC(=O)[C@H](C)NC(=O)[C@@H](N)Cc1c[nH]cn1)C(N)=O (H-HARWGKFV-NH2),49.9%,<10%
CC(C)[C@H](NC(=O)[C@H](Cc1ccccc1)NC(=O)[C@H](CCCCN)NC(=O)CNC(=O)[C@H](Cc1c[nH]c2ccccc12)NC(=O)[C@H](CCCN=C(N)N)NC(=O)[C@@H](Cc1ccc2ccccc2c1)NC(=O)[C@H](C)N)C(N)=O,62.8%,<10%
CC(C)[C@H](NC(=O)[C@@H]1CCCN1C(=O)[C@H](CCCCN)NC(=O)CNC(=O)[C@H](Cc1c[nH]c2ccccc12)NC(=O)[C@H](CCCN=C(N)N)NC(=O)[C@H](Cc1ccccc1)NC(=O)[C@@H](N)Cc1c[nH]cn1)C(N)=O (H-HFRWGKPV-NH2),59.4%,12.3%
CC(C)[C@H](NC(=O)[C@H](Cc1ccccc1)NC(=O)[C@H](CCCCN)NC(=O)CN)C(N)=O (H-GKFV-NH2),5%,<10%
